This is an account of results in ChEMBL document CHEMBL3872215, “Optimization and biological evaluation of aminopyrimidine-based IκB kinase β inhibitors with potent anti-inflammatory effects” (Eur J Med Chem, 2016).

Activity calls are given as the source filed them. The calls are words filed in the database; no cut-off is given here.

The target of series [1] is T1, Inhibitor of nuclear factor kappa-B kinase subunit beta (Homo sapiens, UniProt O14920).
T1 sequence (O14920 whole entry): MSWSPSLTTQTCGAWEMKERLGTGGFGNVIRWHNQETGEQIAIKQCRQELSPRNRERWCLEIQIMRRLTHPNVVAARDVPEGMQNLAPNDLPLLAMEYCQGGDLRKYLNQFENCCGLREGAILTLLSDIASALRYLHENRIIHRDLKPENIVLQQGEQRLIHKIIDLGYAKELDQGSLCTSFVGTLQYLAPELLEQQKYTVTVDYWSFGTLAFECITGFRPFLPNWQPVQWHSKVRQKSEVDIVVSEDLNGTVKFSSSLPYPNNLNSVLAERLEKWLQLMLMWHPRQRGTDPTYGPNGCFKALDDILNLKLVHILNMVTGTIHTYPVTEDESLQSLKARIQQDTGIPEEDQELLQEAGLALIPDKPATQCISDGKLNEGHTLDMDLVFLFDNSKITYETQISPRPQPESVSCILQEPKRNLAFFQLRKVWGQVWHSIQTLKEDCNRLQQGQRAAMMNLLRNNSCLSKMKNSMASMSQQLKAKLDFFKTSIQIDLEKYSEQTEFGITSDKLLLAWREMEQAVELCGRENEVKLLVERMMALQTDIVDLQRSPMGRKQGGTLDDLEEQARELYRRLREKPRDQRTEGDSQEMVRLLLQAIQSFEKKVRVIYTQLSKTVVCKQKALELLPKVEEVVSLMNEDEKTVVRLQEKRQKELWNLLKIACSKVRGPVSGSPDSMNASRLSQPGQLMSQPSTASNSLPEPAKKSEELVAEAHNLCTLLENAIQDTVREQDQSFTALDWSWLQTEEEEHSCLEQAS
Description: Inhibition of IKKbeta (unknown origin).

Series [2] in a line: Lipophilicity, logD of the compound at pH 7.4. The class given is physicochemical. The note with it: buffer.
For series [3], the system named is RAW264.7. Description: Antiinflammatory activity against mouse RAW264.7 cells assessed as inhibition of LPS induced nitrite accumulation at 1 to 5 uM preincubated for 6 hrs followed by LPS challenge measured after 18 hrs by Griess reagent based assay. The series is classed as functional, cell-based. In a few lines: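 Cells seeded at 1 × 10^5 cells/ml and grown 24 h, then pretreated 6 h with compound at 1, 2 or 5 µM. LPS 100 ng/ml added for a further 18 h. NO production read as nitrite in the culture medium and compared with the negative control.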
(The Griess reaction detects nitrite, a stable product of nitric oxide.)

The target in series [4] is T2, Inhibitor of nuclear factor kappa-B kinase subunit beta (Mus musculus) (UniProt O88351).
T2 sequence (whole entry): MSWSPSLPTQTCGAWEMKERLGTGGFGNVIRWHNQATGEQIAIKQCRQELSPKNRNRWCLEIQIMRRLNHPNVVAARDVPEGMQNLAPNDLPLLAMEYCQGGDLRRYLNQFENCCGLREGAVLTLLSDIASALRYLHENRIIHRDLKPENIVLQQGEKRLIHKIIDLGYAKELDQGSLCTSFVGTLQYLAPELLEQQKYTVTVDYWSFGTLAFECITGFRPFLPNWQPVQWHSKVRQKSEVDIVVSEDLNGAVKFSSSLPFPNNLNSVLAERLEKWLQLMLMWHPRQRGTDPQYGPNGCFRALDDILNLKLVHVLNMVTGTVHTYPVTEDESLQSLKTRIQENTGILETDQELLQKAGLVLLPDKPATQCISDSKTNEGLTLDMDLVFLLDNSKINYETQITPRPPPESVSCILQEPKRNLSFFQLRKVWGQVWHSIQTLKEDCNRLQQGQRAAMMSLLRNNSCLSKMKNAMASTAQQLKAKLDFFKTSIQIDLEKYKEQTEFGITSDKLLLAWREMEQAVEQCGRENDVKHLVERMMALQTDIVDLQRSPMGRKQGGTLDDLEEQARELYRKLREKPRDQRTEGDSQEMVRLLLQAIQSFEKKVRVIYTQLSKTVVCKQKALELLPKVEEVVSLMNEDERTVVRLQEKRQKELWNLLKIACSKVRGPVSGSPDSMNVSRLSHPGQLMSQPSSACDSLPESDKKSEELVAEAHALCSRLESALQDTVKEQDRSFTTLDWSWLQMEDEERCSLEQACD
Description: Inhibition of LPS-induced IKKbeta-mediated IkappaB-alpha phosphorylation in mouse RAW264.7 cells preincubated for 6 hrs followed by LPS challenge measured after 30 mins by Western blot method. (A western blot detects proteins with antibodies after separation by electrophoresis.)

The test system of series [5] is RAW264.7. Description: Antiinflammatory activity against mouse RAW264.7 cells assessed as inhibition of LPS induced TNF-alpha production preincubated for 6 hrs followed by LPS challenge measured after 18 hrs by ELISA method. The series is classed as functional, cell-based. In a few lines: (§1)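 Cells plated at 4 × 10^5 per well and left to attach overnight, then pretreated 6 h with compound (1, 2 and 5 µM) before LPS 100 ng/ml for 18 h. IL-6 and TNF-α measured in cell-free supernatants with a mouse ELISA kit, following the kit instructions.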
A general note: ELISA stands for enzyme-linked immunosorbent assay.

Series [6] addresses T2, Inhibitor of nuclear factor kappa-B kinase subunit beta (Mus musculus). Kind of series: Inhibition of LPS induced IKKbeta-mediated NF-kappa-B p65 nuclear translocation in mouse RAW264.7 cells at 5 uM preincubated for 6 hrs followed by LPS challenge measured after 30 mins by DAPI staining based confocal laser scanning microscopic method. The series is classed as cell-based. A digest of the protocol:
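Pretreatment 6 h with 5 µM compound, then LPS 100 ng/ml for 30 min. Cells fixed in acetone:methanol 1:1 for 10 min, blocked 1 h at room temperature, and incubated overnight at 4 °C with p-NF-κB antibody (1:50). RITC secondary (1:100) applied 1 h, nuclei stained with DAPI, and slides imaged by confocal laser scanning microscopy.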

For series [7] the target is unchanged. Kind of series: Inhibition of LPS-induced IKKbeta-mediated NF-kappa-B p65 phosphorylation in mouse RAW264.7 cells preincubated for 6 hrs followed by LPS challenge measured after 30 mins by ELISA method. The class given is cell-based. A digest of the protocol:
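Cells exposed 6 h to compound at 1, 2 and 5 µM, then LPS 100 ng/ml for 30 min. Cytoplasmic phospho-NF-κB p65 measured with an ELISA kit, following the kit instructions.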

In series [8] the test system is RAW264.7. Kind of series: Antiinflammatory activity against mouse RAW264.7 cells assessed as inhibition of LPS induced SiCAM-1 production at 5 uM preincubated for 6 hrs followed by LPS challenge measured after 18 hrs. The series is classed as functional, cell-based. A digest of the protocol:
(§2)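 Cells cultured in DMEM with 10% FBS and 1% penicillin/streptomycin, pretreated 6 h with compound at 5 µM, then LPS 100 ng/ml for 18 h. Lysates mixed with antibody cocktail and incubated overnight on a blocked mouse cytokine array membrane, then streptavidin-HRP with chemiluminescent detection. Relative protein expression taken from densitometry of scanned images.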

The test system of series [9] is RAW264.7. Description: Antiinflammatory activity against mouse RAW264.7 cells assessed as inhibition of LPS induced nitric oxide synthase synthesis preincubated for 6 hrs followed by LPS challenge by western blot method. The series is classed as functional, cell-based.
The subject of series [10] is RAW264.7. Kind of series: Antiinflammatory activity against mouse RAW264.7 cells assessed as inhibition of LPS induced IL-6 production preincubated for 6 hrs followed by LPS challenge measured after 18 hrs by ELISA method. The series is classed as functional, cell-based. In a few lines: as §1
Series [11] concerns RAW264.7. Kind of series: Antiinflammatory activity against mouse RAW264.7 cells assessed as inhibition of LPS induced I-TAC production at 5 uM preincubated for 6 hrs followed by LPS challenge measured after 18 hrs. The class given is functional, cell-based. A digest of the protocol: as §2
Series [12] deals with RAW264.7. Description: Antiinflammatory activity against mouse RAW264.7 cells assessed as inhibition of LPS induced IL-1alpha production at 5 uM preincubated for 6 hrs followed by LPS challenge measured after 18 hrs. The class given is functional, cell-based. A digest of the protocol: as §2
For series [13], the system named is RAW264.7. Description: Antiinflammatory activity against mouse RAW264.7 cells assessed as inhibition of LPS induced TIMP-1 production at 5 uM preincubated for 6 hrs followed by LPS challenge measured after 18 hrs. The series is classed as functional, cell-based. A digest of the protocol:
as §2

Series [14] addresses T2, Inhibitor of nuclear factor kappa-B kinase subunit beta (Mus musculus). Kind of series: Inhibition of LPS-induced IKKbeta phosphorylation in mouse RAW264.7 cells preincubated for 6 hrs followed by LPS challenge measured after 30 mins by Western blot method.

As usually defined, the IC50 is the concentration that gives 50% inhibition. For the compound `Nc1ccccc1Oc1ccc(-c2ccnc(Nc3cccc(S(N)(=O)=O)c3)n2)cc1`, inhibition in series [1] was half-maximal at 1600 nM (IC50).

Take `NS(=O)(=O)c1ccc(Nc2nccc(-c3ccc(Cl)cc3)n2)cc1`: the 50% inhibitory concentration (IC50) in [1] was 19 nM. Still for that read-out and setting: with `CS(=O)(=O)Nc1ccc(Nc2nccc(-c3ccc(Oc4ccccc4[N+](=O)[O-])cc3)n2)cc1` the figure was 320 nM.

Turning to `CN(C)c1ccc(Nc2nccc(-c3ccc(Oc4ccccc4N)cc3)n2)cc1`, half-maximal inhibition in series [1] (IC50) was put at 28700 nM. Still for that read-out and setting: with `Cc1ccc(Nc2nccc(-c3ccc(Oc4ccccc4N)cc3)n2)cc1` the figure was over 50000 nM; with `COC(=O)Nc1ccc(Nc2nccc(-c3ccc(Oc4ccccc4[N+](=O)[O-])cc3)n2)cc1`, over 20000 nM; with `Nc1ccccc1Oc1ccc(-c2ccnc(Nc3ccc(Cl)cc3)n2)cc1`, 34100 nM. Still for that read-out and setting: with `NS(=O)(=O)c1ccc(Nc2nccc(-c3ccc(Oc4ccccc4[N+](=O)[O-])cc3)n2)cc1` the figure was 34 nM. By logD is commonly meant lipophilicity at a set pH, counting ionised and neutral species. A higher logD goes with higher lipophilicity. With `N#Cc1ccc(-c2ccnc(Nc3ccc(S(N)(=O)=O)cc3)n2)cc1`, in [2], the logD turned out to be 3.81. The compound also showed a concentration for half-maximal inhibition (IC50) in [1] of 58 nM. On to `CCOC(=O)Nc1ccc(Nc2nccc(-c3ccc(Oc4ccccc4[N+](=O)[O-])cc3)n2)cc1`, for which the half-inhibitory concentration (IC50) in series [1] was over 20000 nM. The same measure, in the same setting: in the case of `Nc1ccccc1Oc1ccc(-c2ccnc(Nc3ccc(S(=O)(=O)Nc4nccs4)cc3)n2)cc1` it was 1100 nM. On to `CNS(=O)(=O)c1ccc(Nc2nccc(-c3ccc(Oc4ccccc4[N+](=O)[O-])cc3)n2)cc1`, for which, in [1], the IC50 was 1100 nM. Still for that read-out and setting: with `CC(C)(C)OC(=O)NCCOc1ccc(-c2ccnc(Nc3ccc(S(N)(=O)=O)cc3)n2)cc1` the figure was 138 nM. The compound `Nc1ccccc1Oc1ccc(-c2ccnc(Nc3ccc(S(N)(=O)=O)cc3)n2)cc1` displayed a logD in [2] of 3.29. In addition, in series [1], the IC50 stood at 97 nM. In series [1], `CC(=O)c1ccc(Nc2nccc(-c3ccc(Oc4ccccc4N)cc3)n2)cc1` displayed a half-inhibitory concentration (IC50) of 8100 nM. This counts as single-digit micromolar.

For the compound `CS(=O)(=O)c1ccc(Nc2nccc(-c3ccc(Oc4ccccc4N)cc3)n2)cc1`, in [1], the IC50 came out at 2700 nM.

Consider `Nc1ccc(-c2ccnc(Nc3ccc(S(N)(=O)=O)cc3)n2)cc1`, for which the inhibition entry (with RAW264.7 [3]; in series [6]; with RAW264.7 [8]; in the series on RAW264.7 [11]; in the series on RAW264.7 [12]; in the series on RAW264.7 [13]) was “Active” in each case. In addition, the inhibition result (in [4]; in the series on RAW264.7 [5]; in [7]; with RAW264.7 [9]; in the series on RAW264.7 [10]; in series [14]) was “Dose-dependent effect” in each case. In [1], it took 41 nM to reach half-maximal inhibition (IC50).

Take `N#Cc1ccc(-c2ccnc(Nc3ccc(S(=O)(=O)NCCO)cc3)n2)cc1`: 111 nM corresponded to half-maximal inhibition in series [1] (IC50).

As for `CN(C)CCOc1ccc(-c2ccnc(Nc3ccc(S(N)(=O)=O)cc3)n2)cc1`, the inhibition entry with RAW264.7 [3] was “Active”. The compound also gave an IC50 in series [1] of 79 nM. Take `NC(=O)c1ccc(Nc2nccc(-c3ccc(Oc4ccccc4N)cc3)n2)cc1`: in series [1], the IC50 was 14200 nM. This counts as double-digit micromolar. Same read-out and setting: in the case of `Nc1ccccc1Oc1ccc(-c2ccnc(Nc3ccccc3)n2)cc1` it was 11800 nM. In turn, `CC(=O)Nc1ccc(Nc2nccc(-c3ccc(Oc4ccccc4N)cc3)n2)cc1` came in with an IC50 in [1] of 4200 nM.

For the compound `Nc1ccc(-c2ccnc(Nc3ccc(S(=O)(=O)NCCO)cc3)n2)cc1`, the inhibition entry in the series with RAW264.7 [3] is “Active”. The same compound showed a pH-dependent lipophilicity (logD) in series [2] of 0.58. The IC50 in series [1] came out at 53 nM. Take `NCCOc1ccc(-c2ccnc(Nc3ccc(S(N)(=O)=O)cc3)n2)cc1`: the inhibition entry with RAW264.7 [3] is “Active”. For the same compound, the log distribution coefficient (logD) in [2] turned out to be 1.39. Moreover, in [1], the midpoint of inhibition, the IC50, lay at 65 nM. In turn, `N#Cc1ccc(Nc2nccc(-c3ccc(Oc4ccccc4N)cc3)n2)cc1` returned an IC50 in series [1] of 6200 nM. That is a single-digit micromolar value. For `N#Cc1cccc(-c2ccnc(Nc3ccc(S(=O)(=O)NCCO)cc3)n2)c1`, the inhibition result with RAW264.7 [3] was “Active”. Also, in series [2], the logD is 1.49. The compound also displayed an IC50 in series [1] of 190 nM.

The compound `Nc1ccccc1Oc1ccc(-c2ccnc(Nc3ccc4ncsc4c3)n2)cc1` came in with an IC50 in series [1] of 4600 nM.

In turn, `COc1ccc(Nc2nccc(-c3ccc(Oc4ccccc4N)cc3)n2)cc1` came in with an IC50 in series [1] of 12000 nM. The compound `NS(=O)(=O)c1ccc(Nc2nccc(-c3ccc(Oc4ccccc4)cc3)n2)cc1` displayed a 50% inhibitory concentration (IC50) in [1] of 1520 nM.
